Measured values reported in ChEMBL document CHEMBL1145384, “Novel C-6 fluorinated acyclic side chain pyrimidine derivatives: synthesis, (1)H and (13)C NMR conformational studies, and antiviral and cytostatic evaluations” (J Med Chem, 2007).
pEC50, pIC50: −log10 of the molar value.

Experiments:
[1] = test system: Mammalian orthoreovirus 1; assay: Antiviral activity against reovirus1 virus in Vero cells assessed as reduction of virus plaque formation after 7 days; assay type: functional, organism-based; conditions: Mammalian orthoreovirus 1, Vero, 168 h
Human alphaherpesvirus 3 [2] = assay: Antiviral activity against thymidine kinase deficient Varicella-Zoster virus 07/1 assessed as reduction of plaque formation; assay type: functional, organism-based; conditions: Human alphaherpesvirus 3, 07/1
Summary of the method: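 Plaque reduction assay in HEL cells against TK+ (OKA) and TK- (07/1) VZV strains; virus input 100 PFU; EC50 as concentration giving 50% plaque reduction.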

HeLa = assay: Growth inhibition of HeLa cells after 72 hrs by MTT assay; assay type: functional, cell-based; conditions: Homo sapiens
Summary of the method: (§1)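 Tumor lines grown as monolayers in DMEM with 10% FBS, 2 mM L-glutamine and penicillin. Freshly diluted compounds added, solvent tested at matching concentrations; after 72 h growth measured by MTT. IC50 obtained by linear regression of concentrations bracketing 50% growth; mean of three separate experiments.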

Punta Toro virus = assay: Antiviral activity against Punta Toro virus in Vero cells assessed as reduction of virus plaque formation after 7 days; assay type: functional, organism-based; conditions: 168 h
[3] = Cytotoxicity against HEL cells assessed as cell morphology after 7 days; assay type: cell-based; conditions: human
Summary of the method: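 Uninfected confluent HEL cultures exposed to compounds; MCC recorded as lowest concentration producing a microscopically detectable alteration of normal cell morphology at day 7.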

Sindbis virus = assay: Antiviral activity against sindbis virus in Vero cells assessed as reduction of virus plaque formation after 7 days; assay type: functional, organism-based; conditions: 168 h
MIA PaCa-2 = assay: Growth inhibition of MiaPaCa2 cells after 72 hrs by MTT assay; assay type: functional, cell-based; conditions: Homo sapiens, MIA PaCa-2, 72 h; summary of the method: as §1
[4] = Cytotoxicity against HEL cells assessed as cell growth after 7 days; assay type: cell-based; conditions: human
[5] = Growth inhibition of human Molt4/C8 cells after 72 hrs by MTT assay; assay type: functional, cell-based; conditions: MOLT-4, 72 h
HEp-2 = assay: Growth inhibition of Hep2 cells after 72 hrs by MTT assay; assay type: functional, cell-based; conditions: Homo sapiens, HEp-2, 72 h; summary of the method: as §1
SW-620 = assay: Growth inhibition of SW620 cells after 72 hrs by MTT assay; assay type: functional, cell-based; conditions: Homo sapiens, SW-620, 72 h; summary of the method: as §1
Human betaherpesvirus 5 [6] = assay: Antiviral activity against human cytomegalovirus AD169 in HEL cells assessed as reduction of plaque formation after 7 days; assay type: functional, organism-based; conditions: Human betaherpesvirus 5, AD169, HEL, 168 h
Summary of the method: (§2)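 Confluent HEL fibroblasts infected with HCMV (Davis or AD-169) at 100 PFU per well; after 2 h adsorption, residual virus removed and medium with serial compound concentrations added (duplicate wells). Incubated 7 days; EC50 taken as concentration reducing plaque formation by 50%.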

Human respirovirus 3 = assay: Antiviral activity against parainfluenza 3 virus in Vero cells assessed as reduction of virus plaque formation after 7 days; assay type: functional, organism-based; conditions: Human respirovirus 3, Vero, 168 h
MCF7 = assay: Growth inhibition of MCF7 cells after 72 hrs by MTT assay; assay type: functional, cell-based; conditions: Homo sapiens, MCF7, 72 h; summary of the method: as §1
Coxsackievirus B4 = assay: Antiviral activity against coxsackie B4 virus in HeLa cells assessed as reduction of virus plaque formation after 7 days; assay type: functional, organism-based; conditions: Enterovirus B, 168 h
L1210 = assay: Growth inhibition of mouse L1210 cells after 72 hrs by MTT assay; assay type: functional, cell-based; conditions: L1210, 72 h
CCRF-CEM = assay: Growth inhibition of human CEM cells after 72 hrs by MTT assay; assay type: functional, cell-based
Human alphaherpesvirus 3 [7] = assay: Antiviral activity against thymidine kinase expressing Varicella-Zoster virus OKA assessed as reduction of plaque formation; assay type: functional, organism-based; conditions: Human alphaherpesvirus 3, OKA
Human betaherpesvirus 5 [8] = assay: Antiviral activity against human cytomegalovirus Davis in HEL cells assessed as reduction of plaque formation after 7days; assay type: functional, organism-based; conditions: Human betaherpesvirus 5, Davis, 168 h; summary of the method: as §2

In the case of `COc1nc(C)c(-c2ccccc2)c(OC)n1`, the pEC50 [1] was < 4.40, the pEC50 (Human alphaherpesvirus 3 [2]) was < 4.70 and the pIC50 (HeLa) was 4.05. The pEC50 (Punta Toro virus) was 4.40, the MCC at 168 h [3] was 100 µM and the pEC50 (Sindbis virus) was < 4.40. For the same compound, the pIC50 (MIA PaCa-2) was < 4.00, the CC50 at 168 h [4] was 34 µM and the pIC50 [5] was 4.15. For the same compound, the pIC50 (HEp-2) was < 4.00, the pIC50 (SW-620) was < 4.00 and the pEC50 (Human betaherpesvirus 5 [6]) was < 4.70. The pEC50 (Human respirovirus 3) was < 4.40, the pIC50 (MCF7) was < 4.00 and the pEC50 (Coxsackievirus B4) was < 4.40. For the same compound, the pIC50 (L1210) was 4.11, the pIC50 (CCRF-CEM) was 4.37 and the pEC50 (Human alphaherpesvirus 3 [7]) was < 4.70. For the same compound, the pEC50 (Human betaherpesvirus 5 [8]) was < 4.70.
In the case of `O=c1[nH]c(=O)n([C@H]2C[C@H](O)[C@@H](CO)O2)cc1/C=C/Br` [BRIVUDINE], the pEC50 [1] was < 3.60, the pEC50 (Human alphaherpesvirus 3 [2]) was 3.77 and the pEC50 (Punta Toro virus) was < 3.60. For the same compound, the MCC at 168 h [3] was ≥ 1200 µM, the pEC50 (Sindbis virus) was < 3.60 and the CC50 at 168 h [4] was 408 µM. The pEC50 (Human respirovirus 3) was < 3.60, the pEC50 (Coxsackievirus B4) was < 3.60 and the pEC50 (Human alphaherpesvirus 3 [7]) was 7.85.
For `Nc1nc2c(ncn2COCCO)c(=O)[nH]1` [ACYCLOVIR], the MCC at 168 h [3] was > 1780 µM and the CC50 at 168 h [4] was 649 µM.
With `COc1cc(/C=C(/O)C(F)(F)F)nc(OC)n1` the pEC50 [1] was < 4.00, the pEC50 (Human alphaherpesvirus 3 [2]) was < 4.00 and the pIC50 (HeLa) was < 3.70. For the same compound, the pEC50 (Punta Toro virus) was < 4.00, the MCC at 168 h [3] was > 100 µM and the pEC50 (Sindbis virus) was < 4.00. The pIC50 (MIA PaCa-2) was < 3.70, the CC50 at 168 h [4] was > 100 µM and the pIC50 [5] was 4.10. For the same compound, the pIC50 (HEp-2) was < 3.70, the pIC50 (SW-620) was < 3.70 and the pEC50 (Human betaherpesvirus 5 [6]) was < 4.10. For the same compound, the pEC50 (Human respirovirus 3) was < 4.00, the pIC50 (MCF7) was < 3.70 and the pEC50 (Coxsackievirus B4) was < 3.70. The pIC50 (L1210) was < 3.70, the pIC50 (CCRF-CEM) was < 3.70 and the pEC50 (Human alphaherpesvirus 3 [7]) was < 4.00. For the same compound, the pEC50 (Human betaherpesvirus 5 [8]) was < 4.00.
With `COc1cc(/C=C(\C)c2ccc(F)cc2)nc(OC)n1` the pEC50 [1] was < 4.40, the pEC50 (Human alphaherpesvirus 3 [2]) was < 4.70 and the pIC50 (HeLa) was 4.77. For the same compound, the pEC50 (Punta Toro virus) was 4.40, the MCC at 168 h [3] was 100 µM and the pEC50 (Sindbis virus) was < 4.40. The pIC50 (MIA PaCa-2) was < 4.00, the CC50 at 168 h [4] was 88 µM and the pIC50 [5] was < 3.70. For the same compound, the pIC50 (HEp-2) was 4.70, the pIC50 (SW-620) was 4.25 and the pEC50 (Human betaherpesvirus 5 [6]) was < 4.70. The pEC50 (Human respirovirus 3) was < 4.40, the pIC50 (MCF7) was 4.80 and the pEC50 (Coxsackievirus B4) was < 4.40. The pIC50 (L1210) was < 3.70, the pIC50 (CCRF-CEM) was 4.13 and the pEC50 (Human alphaherpesvirus 3 [7]) was < 4.70. The pEC50 (Human betaherpesvirus 5 [8]) was < 4.70.
In the case of `COc1cc(/C=C(\O)C(F)(F)C(F)(F)F)nc(OC)n1`, the pEC50 [1] was < 4.00, the pEC50 (Human alphaherpesvirus 3 [2]) was < 4.00 and the pIC50 (HeLa) was 4.58. The pEC50 (Punta Toro virus) was < 4.00, the MCC at 168 h [3] was > 100 µM and the pEC50 (Sindbis virus) was < 4.00. For the same compound, the pIC50 (MIA PaCa-2) was ≤ 4.00, the CC50 at 168 h [4] was ≥ 60 µM and the pIC50 [5] was 4.37. For the same compound, the pIC50 (HEp-2) was 4.26, the pIC50 (SW-620) was 4.35 and the pEC50 (Human betaherpesvirus 5 [6]) was < 4.00. For the same compound, the pEC50 (Human respirovirus 3) was < 4.00, the pIC50 (MCF7) was 4.12 and the pEC50 (Coxsackievirus B4) was < 4.00. For the same compound, the pIC50 (L1210) was 4.10, the pIC50 (CCRF-CEM) was 5.01 and the pEC50 (Human alphaherpesvirus 3 [7]) was < 4.00. For the same compound, the pEC50 (Human betaherpesvirus 5 [8]) was < 4.00.
For `Nc1nc2c(ncn2COC(CO)CO)c(=O)[nH]1` [GANCICLOVIR], the MCC at 168 h [3] was > 1580 µM, the CC50 at 168 h [4] was 172 µM and the pEC50 (Human betaherpesvirus 5 [6]) was 5.32. It also gave a pEC50 (Human betaherpesvirus 5 [8]) of 5.89.
With `COc1cc(CC(C)(O)CF)nc(OC)n1` (stereo not given) the pEC50 [1] was < 3.70, the pEC50 (Human alphaherpesvirus 3 [2]) was < 4.00 and the pIC50 (HeLa) was < 3.70. The pEC50 (Punta Toro virus) was < 3.70, the MCC at 168 h [3] was > 100 µM and the pEC50 (Sindbis virus) was < 3.70. For the same compound, the pIC50 (MIA PaCa-2) was < 3.70, the CC50 at 168 h [4] was > 100 µM and the pIC50 [5] was < 3.70. The pIC50 (HEp-2) was < 3.70, the pIC50 (SW-620) was < 3.70 and the pEC50 (Human betaherpesvirus 5 [6]) was < 4.00. The pEC50 (Human respirovirus 3) was < 3.70, the pIC50 (MCF7) was < 3.70 and the pEC50 (Coxsackievirus B4) was < 3.70. The pIC50 (L1210) was < 3.70, the pIC50 (CCRF-CEM) was < 3.70 and the pEC50 (Human alphaherpesvirus 3 [7]) was < 4.00. For the same compound, the pEC50 (Human betaherpesvirus 5 [8]) was < 4.00.
In the case of `Nc1ncnc2c1ncn2C[C@H](O)CO` [(S)-DHPA], the pEC50 [1] was < 3.60, the pEC50 (Punta Toro virus) was < 3.60 and the pEC50 (Sindbis virus) was < 3.60. The pEC50 (Human respirovirus 3) was < 3.60 and the pEC50 (Coxsackievirus B4) was < 3.60.
